The source of these data is ChEMBL document CHEMBL1154210, “Reversal of fluconazole resistance by sulfated sterols from the marine sponge Topsentia sp” (J Nat Prod, 2009).

In one data set the test system is Leishmania donovani. The data set is described as follows: Antiprotozoal activity Leishmania donovani by Alamar blue assay. The class given is functional, organism-based. In general terms: The colour change of resazurin is a common sign of viable cells or microbes.
The subject of the next data set is Nakaseomyces glabratus. The data set is described as follows: Antimicrobial activity against Candida glabrata. In kind it is functional, organism-based.
Data set [1] concerns Plasmodium falciparum. Nature of the data set: Antiprotozoal activity Plasmodium falciparum D6. The class given is functional, organism-based.
The test system of the next data set is Pichia kudriavzevii. The data set is described as follows: Antimicrobial activity against Candida Krusei. In kind it is functional, organism-based.
Data set [2] deals with Plasmodium falciparum. Nature of the data set: Antiprotozoal activity Plasmodium falciparum W2. The class given is functional, organism-based.
For data set [3], the system named is Mycobacterium intracellulare. Nature of the data set: Antimicrobial activity against Mycobacterium intracellular. In kind it is functional, organism-based.
Another data set has as its system Cryptococcus neoformans. The data set is described as follows: Antimicrobial activity against Cryptococcus neoformans. The class given is functional, organism-based.
Data set [4] has as its system Vero. The data set is described as follows: Cytotoxicity against african green monkey Vero cells at 11.2 uM after 48 hrs by neutral red assay. To be noted: chlorocebus sabaeus. In kind it is cell-based.
In a further data set the test system is Staphylococcus aureus. The data set is described as follows: Antimicrobial activity against methicillin resistant Staphylococcus aureus. The class given is functional, organism-based.
Data set [5] relates to Saccharomyces cerevisiae. Nature of the data set: Antimicrobial activity against azole-resistant Saccharomyces cerevisiae expressing MDR1 at 13 uM after 40 to 48 hrs in presence of fluconazole. In kind it is functional. The procedure, abridged: (§1)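 S. cerevisiae strains (MDR1-overexpressing or null pump) inoculated in YPD at 1 × 10^4 CFU/mL final into saline-diluted samples. Fluconazole in DMSO at ~1/10th its IC50, with DMSO-only duplicates. Absorbance at 630 nm read before and after 40–48 h at 30 °C. Checkerboard IC50s combined into FIC (combination/alone ratios summed).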

Data set [6] concerns Saccharomyces cerevisiae. The data set is described as follows: Antimicrobial activity against azole-resistant Saccharomyces cerevisiae expressing CDR1 efflux pump at 13 uM after 40 to 48 hrs in presence of fluconazole. In kind it is functional. An outline of the steps:
(§2)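 Checkerboard combination in S. cerevisiae CDR1 efflux pump strain: compound diluted in 0.9% saline, crossed with FLU (in DMSO) over all concentration pairs; inoculum in YPD broth at 1 × 10^4 CFU/mL; incubated 30 °C for 40–48 h; growth read at 630 nm before and after incubation. FIC = (IC50 combined/IC50 alone) summed for compound and FLU.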

The subject of data set [7] is Candida albicans. Nature of the data set: Antimicrobial activity against fluconazole-resistant Candida albicans 1758 over expressing MDR1 at 194 uM ater 24 hrs in presence of fluconazole. In kind it is functional. The procedure, abridged: (§3)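 Broth microdilution in YPD with C. albicans inoculum at 1 × 10^4 CFU/mL final; samples diluted in 0.9% saline. Fluconazole in DMSO at ~1/3rd its IC50, with DMSO-only duplicates. OD 630 nm read before and after 37 °C for 24 h. A checkerboard of sample × fluconazole gave FIC = sum of combination/alone IC50 ratios for each agent.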

In data set [8] the test system is Saccharomyces cerevisiae. The data set is described as follows: Antimicrobial activity against azole-resistant Saccharomyces cerevisiae expressing null pump at 13 uM after 40 to 48 hrs in presence of fluconazole. The class given is functional. An outline of the steps:
as §1

The subject of data set [9] is Candida albicans. The data set is described as follows: Antimicrobial activity against fluconazole-resistant Candida albicans isolate 17 at 13 uM ater 24 hrs in presence of fluconazole. The class given is functional. An outline of the steps:
(§4)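 C. albicans isolates #1 and #17 in YPD at 1 × 10^4 CFU/mL final with saline-diluted samples plus fluconazole (DMSO) at ~1/3rd its IC50. 630 nm readings taken before and after 24 h at 37 °C. FIC was derived from checkerboard IC50s of each agent alone and in combination.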

Data set [10] relates to Vero. The data set is described as follows: Cytotoxicity against african green monkey Vero cells at 9.25 uM after 48 hrs by neutral red assay. The class given is cell-based. To be noted: chlorocebus sabaeus.
For data set [11], the system named is Candida albicans. Nature of the data set: Antimicrobial activity against Fluconazole susceptible Candida albicans 1587 at 194 uM ater 24 hrs in presence of fluconazole. The class given is functional. The procedure, abridged: as §3
Data set [12] has as its system Candida albicans. Nature of the data set: Antimicrobial activity against fluconazole-susceptible Candida albicans isolate 1 at 13 uM ater 24 hrs in presence of fluconazole. The class given is functional. The procedure, abridged: as §4
The test system of data set [13] is Candida albicans. Nature of the data set: Antimicrobial activity against fluconazole-susceptible Candida albicans isolate 1 at 26 uM ater 24 hrs in presence of fluconazole. In kind it is functional. The procedure, abridged:
as §4

Data set [14] concerns Candida albicans. Nature of the data set: Antimicrobial activity against fluconazole-resistant Candida albicans 1758 over expressing MDR1 at 5.7 uM ater 24 hrs in presence of fluconazole. The class given is functional. An outline of the steps: as §3
The test system of data set [15] is Saccharomyces cerevisiae. Nature of the data set: Antimicrobial activity against azole-resistant Saccharomyces cerevisiae expressing null pump at 26 uM after 40 to 48 hrs in presence of fluconazole. The class given is functional. An outline of the steps: as §1
Data set [16] has as its system Saccharomyces cerevisiae. Nature of the data set: Antimicrobial activity against azole-resistant Saccharomyces cerevisiae expressing MDR1 at 26 uM after 40 to 48 hrs in presence of fluconazole. In kind it is functional. The procedure, abridged:
as §1

For data set [17], the system named is Candida albicans. The data set is described as follows: Antimicrobial activity against fluconazole-resistant Candida albicans isolate 17 at 26 uM ater 24 hrs in presence of fluconazole. The class given is functional. An outline of the steps: as §4
In data set [18] the test system is Candida albicans. The data set is described as follows: Antimicrobial activity against Fluconazole susceptible Candida albicans 1587 at 5.7 uM ater 24 hrs in presence of fluconazole. The class given is functional. The procedure, abridged:
as §3

In data set [19] the test system is Saccharomyces cerevisiae. The data set is described as follows: Antimicrobial activity against azole-resistant Saccharomyces cerevisiae expressing CDR1 efflux pump at 26 uM after 40 to 48 hrs in presence of fluconazole. In kind it is functional. The procedure, abridged: as §2
In data set [20] the test system is Candida albicans. Nature of the data set: Antimicrobial activity against fluconazole-susceptible Candida albicans 1587 at 189 uM ater 24 hrs in presence of fluconazole. In kind it is functional. An outline of the steps: as §3
The test system of data set [21] is Candida albicans. Nature of the data set: Antimicrobial activity against fluconazole-resistant Candida albicans 1758 over expressing MDR1 at 189 uM ater 24 hrs in presence of fluconazole. The class given is functional. An outline of the steps: as §3
The subject of data set [22] is Vero. The data set is described as follows: Cytotoxicity against african green monkey Vero cells at 9 uM after 48 hrs by neutral red assay. The class given is cell-based. To be noted: chlorocebus sabaeus.

Activity calls are given as the source filed them. The calls are words filed in the database; no cut-off is given here.

As to `C/C=C(\CC[C@](C)(O)[C@H]1[C@@H](O)C[C@H]2[C@@H]3CCc4cc(O)ccc4[C@H]3CC[C@@]21C)C(C)C` [GEODISTEROL], the outcome (in the data set with Leishmania donovani; in the data set with Nakaseomyces glabratus; in the data set on Plasmodium falciparum [1]; in the data set with Pichia kudriavzevii; in the data set on Plasmodium falciparum [2]; in data set [3]) was inactive. The outcome in the data set with Cryptococcus neoformans and in the data set with Staphylococcus aureus was inactive. Further, the Activity entry in the data set on Vero [4] is on record as “Non-toxic”.
For `C=C(CC[C@](C)(O)[C@H]1[C@@H](O)C[C@H]2[C@@H]3CCc4cc(OS(=O)(=O)[O-])ccc4[C@H]3CC[C@@]21C)C(C)C.[Na+]`, the result (in the data set with Leishmania donovani; in the data set on Nakaseomyces glabratus; in the data set on Plasmodium falciparum [1]; with Pichia kudriavzevii; in the data set with Plasmodium falciparum [2]; in data set [3]) was inactive. The outcome in the data set with Cryptococcus neoformans and in the data set on Staphylococcus aureus was inactive. Also, the “fractional inhibitory concentration index (FICI)” value in the data set on Saccharomyces cerevisiae [5] worked out at 0.15; in the data set on Saccharomyces cerevisiae [6] it was 1.34; in the data set with Candida albicans [7] it was 0.2; with Saccharomyces cerevisiae [8], 0.75; in the data set with Candida albicans [9], 1.8; in the data set with Candida albicans [11] it was 1.6. Further, the “fractional inhibitory concentration index (FICI)” value with Candida albicans [12] is 1.7. For the same compound, in the data set on Vero [10], the Activity result is given as “Non-toxic”.
On to `CC(C)[C@@H]1OC(=O)[C@@H](Cc2ccccc2)N(C)C(=O)[C@H](C(C)C)OC(=O)[C@@H](Cc2ccccc2)N(C)C(=O)[C@H](C(C)C)OC(=O)[C@@H](Cc2ccccc2)N(C)C1=O` [BEAUVERICIN], for which the “fractional inhibitory concentration index (FICI)” value in the data set with Candida albicans [13] came out at 0.5; in the data set on Candida albicans [14] it was 2.8; in the data set on Saccharomyces cerevisiae [15] it was 3.38; with Saccharomyces cerevisiae [16], 2.28; in the data set with Candida albicans [17], 0.7; in the data set with Candida albicans [18], 0.5. The “fractional inhibitory concentration index (FICI)” value in the data set with Saccharomyces cerevisiae [19] is recorded as 0.04.
Regarding `C/C=C(\CC[C@](C)(O)[C@H]1[C@@H](O)C[C@H]2[C@@H]3CCc4cc(OS(=O)(=O)[O-])ccc4[C@H]3CC[C@@]21C)C(C)C.[Na+]`, the result (in the data set on Leishmania donovani; in the data set on Nakaseomyces glabratus; with Plasmodium falciparum [1]; in the data set with Pichia kudriavzevii; in the data set with Plasmodium falciparum [2]; in [3]) was inactive. In addition, the outcome in the data set on Cryptococcus neoformans and in the data set with Staphylococcus aureus was inactive. Further, the “fractional inhibitory concentration index (FICI)” value in the data set with Candida albicans [20] came out at 1.7; in the data set with Saccharomyces cerevisiae [5], 0.08; with Saccharomyces cerevisiae [6], 1.04; with Saccharomyces cerevisiae [8], 1.1; with Candida albicans [9] it was 1.3; in the data set on Candida albicans [21], 0.2. Moreover, the “fractional inhibitory concentration index (FICI)” value with Candida albicans [12] is 1.5. The Activity entry in the data set on Vero [22] is “Non-toxic”.
